Laboratory results from ChEMBL document CHEMBL1141560, “Alpha,beta-cyclic-beta-benzamido hydroxamic acids: novel templates for the design, synthesis, and evaluation of selective inhibitors of TNF-alpha converting enzyme (TACE)” (Bioorg Med Chem Lett, 2008).

How the values were obtained:
Format in all cases: ADME, organism-based
[1] = Oral bioavailability in rat; conditions: in vivo
[2] = Oral bioavailability in rat at […]; conditions: in vivo
[3] = AUC in rat at […], po; design: dose 3.3 mg/kg, route oral; conditions: plasma
[4] = AUC in rat at […], iv; design: dose 3.3 mg/kg, route intravenous; conditions: plasma
[5] = Clearance in rat at […], iv; design: dose 3.3 mg/kg, route intravenous; conditions: in vivo
[6] = Volume of distribution at steady state in rat at […], iv; design: dose 3.3 mg/kg, route intravenous; conditions: in vivo, read-out: Vdss
[7] = Half life in rat at […], iv; design: dose 3.3 mg/kg, route intravenous; conditions: in vivo
[8] = Half life in rat at […], po; design: dose 3.3 mg/kg, route oral; conditions: in vivo
[9] = Oral bioavailability in rat at 5.0 mg/kg; conditions: in vivo
Procedure, shortened: (§1)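 Rats given 5.0 mg/kg IV or PO by n-in-1 cassette dosing; three animals per dosing group, parameters reported as the group average.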

[10] = AUC in rat at 5.0 mg/kg, iv; design: dose 5 mg/kg, route intravenous; conditions: plasma; procedure, shortened: as §1
[11] = Clearance in rat at 5.0 mg/kg, iv; design: dose 5 mg/kg, route intravenous; conditions: in vivo; procedure, shortened: as §1
[12] = Half life in rat at 5.0 mg/kg, po; design: dose 5 mg/kg, route oral; conditions: in vivo; procedure, shortened: as §1
[13] = Volume of distribution at steady state in rat at 5.0 mg/kg, iv; design: dose 5 mg/kg, route intravenous; conditions: in vivo, read-out: Vdss; procedure, shortened: as §1
[14] = AUC in rat at 5.0 mg/kg, po; design: dose 5 mg/kg, route oral; conditions: plasma; procedure, shortened: as §1
[15] = Half life in rat at 5.0 mg/kg, iv; design: dose 5 mg/kg, route intravenous; conditions: in vivo; procedure, shortened: as §1

A bioavailability [1] of 3% was found for `Cc1cc(COc2ccc(C(=O)N[C@@H]3CN(S(C)(=O)=O)C[C@@H]3C(=O)NO)cc2)c2ccccc2n1` in this work.

A bioavailability [2] of 25%, an AUC [3] of 567 nM·h and an AUC [4] of 2230 nM·h were found for `C#CCN1C[C@H](C(=O)NO)[C@H](NC(=O)c2ccc(OCc3cc(C)nc4ccccc34)cc2)C1` in this work. For the same compound, the clearance [5] was 3.3 L/h/kg, the Vd [6] was 1.7 L/kg and the half-life [7] was 2.9 h. For the same compound, the half-life [8] was 3.1 h.

A bioavailability [9] of 21%, an AUC [10] of 4060 nM·h and a clearance [11] of 2.3 L/h/kg were found for `Cc1cc(COc2ccc(C(=O)N[C@@H]3COC[C@@H]3C(=O)NO)cc2)c2ccccc2n1` in this work. It also gave a half-life [12] of 2.9 h, a Vd [13] of 0.8 L/kg and an AUC [14] of 846 nM·h. The half-life [15] was 2.1 h.
